Data as given in ChEMBL document CHEMBL3112463, “Synthesis and biological activity of polyalthenol and pentacyclindole analogues” (2014).

Assays:
Assay type in all cases: functional
A549 = test: Antiproliferative activity against human A549 cells assessed as growth inhibition after 48 hrs by SRB assay; details: A549, 48 h
Procedure, shortened: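 Cells kept in medium with foetal calf serum and 2 mM L-glutamine at 37 °C, 5% CO₂. Trypsinized, resuspended in penicillin/streptomycin medium, >97% trypan blue viability, seeded at 10,000 cells/well. Compounds from DMSO stocks (0.25% v/v DMSO control), triplicate dilutions, added day 1 for 48 h. Fixed with cold 50% TCA for 60 min at 4 °C, then SRB staining, OD 492 nm, background corrected.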

[1] = Antiproliferative activity against human HBL100 cells assessed as growth inhibition after 48 hrs by SRB assay; details: HBL-100, 48 h
Procedure, shortened: (§1)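 Cells maintained at 37 °C, 5% CO₂ in medium with foetal calf serum and 2 mM L-glutamine. Trypsinized into antibiotic medium, >97% viable by trypan blue, plated at 10,000 cells/well. Triplicate dilutions from DMSO stocks (0.25% v/v DMSO control) added on day 1 for 48 h. TCA fixation (50%, 4 °C, 60 min), SRB stain, OD 492 nm corrected for medium-only blank.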

SW1573 = test: Antiproliferative activity against human SW1573 cells assessed as growth inhibition after 48 hrs by SRB assay; details: SW1573, 48 h; procedure, shortened: as §1
T47D = test: Antiproliferative activity against human T47D cells assessed as growth inhibition after 48 hrs by SRB assay
Procedure, shortened: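 T-47D cells grown at 37 °C, 5% CO₂ in serum- and 2 mM L-glutamine-containing medium. Trypsinized, viability >97% by trypan blue, seeded at 15,000 cells/well. Compounds added day 1 in triplicate dilutions (DMSO vehicle 0.25% v/v as control) for 48 h. Cold 50% TCA fixation 60 min at 4 °C, SRB read at 492 nm with blank correction.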

WiDr = test: Antiproliferative activity against human WiDr cells assessed as growth inhibition after 48 hrs by SRB assay
Procedure, shortened: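 WiDr cells seeded at 20,000 cells/well after trypsinization into antibiotic-containing medium (trypan blue viability >97%). Culture at 37 °C, 5% CO₂ with foetal calf serum and 2 mM L-glutamine. Exposure to triplicate compound dilutions from DMSO stocks (0.25% v/v DMSO control) started day 1, lasting 48 h. Fixed with ice-cold 50% TCA, 60 min at 4 °C, then SRB, OD 492 nm background-subtracted.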

HeLa = test: Antiproliferative activity against human HeLa cells assessed as growth inhibition after 48 hrs by SRB assay; procedure, shortened: as §1

Compound | GI50 (A549) | GI50 [1] | GI50 (SW1573) | GI50 (T47D) | GI50 (WiDr) | GI50 (HeLa)
COC(=O)[C@@]1(C)CC[C@@H]2C3=C1CC[C@@H](C)[C@]3(C)Cc1c2[nH]c2ccccc12 | 4.6 µM | 3.5 µM | 8.3 µM | 3.4 µM | 4 µM | 3.2 µM
COC(=O)[C@@]1(C)CCC=C2[C@@H]1CC[C@@H](C)[C@]2(C)Cc1c[nH]c2c(Cl)cccc12 | 22 µM | 19 µM | 14 µM | 24 µM | 31 µM | 14 µM
COC(=O)[C@@]1(C)CCC=C2[C@@H]1CC[C@@H](C)[C@]2(C)Cc1c(C)[nH]c2ccc(C)cc12 | 26 µM | 25 µM | 18 µM | 31 µM | 28 µM | 17 µM
COC(=O)[C@@]1(C)CCC=C2[C@@H]1CC[C@@H](C)[C@]2(C)Cc1c[nH]c2ccc(Cl)cc12 | 16 µM | 17 µM | 11 µM | 17 µM | 20 µM | 11 µM
COC(=O)[C@@]1(C)CCC=C2[C@@H]1CC[C@@H](C)[C@]2(C)Cc1c(C)[nH]c2ccc(F)cc12 | 15 µM | 14 µM | 12 µM | 15 µM | 17 µM | 11 µM
COC(=O)[C@@]1(C)CC[C@@H]2C3=C1CC[C@@H](C)[C@]3(C)C[C@@H]1c3cccc(C)c3N[C@H]21 | 30 µM | 32 µM | 31 µM | 29 µM | 43 µM | 22 µM
COC(=O)[C@@]1(C)CCC=C2[C@@H]1CC[C@@H](C)[C@]2(C)Cc1c[nH]c2ccc(OC)cc12 | 2.2 µM | 2.1 µM | 1.3 µM | 3.7 µM | 5.7 µM | 1.2 µM
COC(=O)[C@@]1(C)CCC=C2[C@@H]1CC[C@@H](C)[C@]2(C)Cc1c[nH]c2ccc(C)cc12 | 17 µM | 18 µM | 15 µM | 20 µM | 22 µM | 14 µM
COC(=O)[C@@]1(C)CCC=C2[C@@H]1CC[C@@H](C)[C@]2(C)Cc1c(C)[nH]c2c(C)cccc12 | 14 µM | 16 µM | 15 µM | 19 µM | 21 µM | 14 µM
COC(=O)[C@@]1(C)CC[C@@H]2C3=C1CC[C@@H](C)[C@]3(C)Cc1c2[nH]c2ccc(Br)cc12 | 17 µM | 16 µM | 12 µM | 21 µM | 22 µM | 14 µM
COC(=O)[C@@]1(C)CC[C@@H]2C3=C1CC[C@@H](C)[C@]3(C)C[C@@H]1c3cc(C)ccc3N[C@H]21 | 27 µM | 15 µM | 23 µM | 23 µM | 32 µM | 18 µM
COC(=O)[C@@]1(C)CCC=C2[C@@H]1CC[C@@H](C)[C@]2(C)Cc1c[nH]c2ccc(C(F)(F)F)cc12 | 15 µM | 15 µM | 14 µM | 15 µM | 18 µM | 11 µM
COC(=O)[C@@]1(C)CCC=C2[C@@H]1CC[C@@H](C)[C@]2(C)Cc1c(C)[nH]c2ccc(Cl)cc12 | 17 µM | 15 µM | 14 µM | 17 µM | 18 µM | 12 µM
COC(=O)[C@@]1(C)CC[C@@H]2C3=C1CC[C@@H](C)[C@]3(C)Cc1c2[nH]c2ccc(C)cc12 | 16 µM | 11 µM | 15 µM | 16 µM | 19 µM | 11 µM
COC(=O)[C@@]1(C)CC[C@@H]2C3=C1CC[C@@H](C)[C@]3(C)C[C@@H]1c3cccc(Cl)c3N[C@H]21 | 54 µM | 52 µM | 49 µM | 50 µM | 67 µM | 31 µM
Cc1c(C[C@]2(C)C3=CCC[C@](C)(C(=O)O)[C@H]3CC[C@H]2C)c2cc(Cl)ccc2n1C(c1ccccc1)c1ccccc1 | 9.1 µM | 13 µM | 13 µM | 13 µM | 16 µM | 5.5 µM
COC(=O)[C@@]1(C)CCC=C2[C@@H]1CC[C@@H](C)[C@]2(C)Cc1c[nH]c2ccccc12 | 5 µM | 4.5 µM | 7.3 µM | 4.2 µM | 8.7 µM | 3.6 µM

Compound | GI50 (A549) | GI50 [1] | GI50 (SW1573) | GI50 (T47D) | GI50 (WiDr) | GI50 (HeLa)
COC(=O)[C@@]1(C)CCC=C2[C@@H]1CC[C@@H](C)[C@]2(C)Cc1c[nH]c2c(C)cccc12 | 11 µM | 8 µM | 7.8 µM | 18 µM | 26 µM | 4.9 µM
COC(=O)[C@@]1(C)CCC=C2[C@@H]1CC[C@@H](C)[C@]2(C)Cc1c[nH]c2c(Br)cccc12 | 22 µM | 18 µM | 14 µM | 24 µM | 32 µM | 13 µM
COC(=O)[C@@]1(C)CC[C@@H]2C3=C1CC[C@@H](C)[C@]3(C)Cc1c2[nH]c2ccc(OC)cc12 | 7.7 µM | 5 µM | 5.9 µM | 6.5 µM | 1.2 µM | 3.9 µM
COC(=O)[C@@]1(C)CCC=C2[C@@H]1CC[C@@H](C)[C@]2(C)Cc1c[nH]c2ccc(Br)cc12 | 15 µM | 16 µM | 12 µM | 16 µM | 20 µM | 10 µM
COC(=O)[C@@]1(C)CCC=C2[C@@H]1CC[C@@H](C)[C@]2(C)Cc1c(/C=C/[N+](=O)[O-])[nH]c2ccccc12 | 13 µM | 16 µM | 13 µM | 15 µM | 21 µM | 6.9 µM
COC(=O)[C@@]1(C)CC[C@@H]2C3=C1CC[C@@H](C)[C@]3(C)C[C@@H]1c3cc(F)ccc3N[C@H]21 | 25 µM | 18 µM | 27 µM | 27 µM | 32 µM | 20 µM
COC(=O)[C@@]1(C)CC[C@@H]2C3=C1CC[C@@H](C)[C@]3(C)Cc1c2[nH]c2c(Cl)cccc12 | 21 µM | 16 µM | 17 µM | 21 µM | 21 µM | 12 µM
COC(=O)[C@@]1(C)CC[C@@H]2C3=C1CC[C@@H](C)[C@]3(C)C[C@@H]1c3ccccc3N[C@H]21 | 39 µM | 78 µM | 30 µM | 35 µM | 50 µM | 19 µM
COC(=O)[C@@]1(C)CC[C@@H]2C3=C1CC[C@@H](C)[C@]3(C)C[C@@H]1c3cc(OC)ccc3N[C@H]21 | 22 µM | 15 µM | 25 µM | 19 µM | 25 µM | 20 µM
COC(=O)[C@@]1(C)CCC=C2[C@@H]1CC[C@@H](C)[C@]2(C)Cc1c(C)[nH]c2ccc(Br)cc12 | 15 µM | 15 µM | 14 µM | 16 µM | 15 µM | 11 µM
COC(=O)[C@@]1(C)CC[C@@H]2C3=C1CC[C@@H](C)[C@]3(C)C[C@@H]1c3cc(Br)ccc3N[C@H]21 | 40 µM | 34 µM | 45 µM | 31 µM | 55 µM | 25 µM
COC(=O)[C@@]1(C)CCC=C2[C@@H]1CC[C@@H](C)[C@]2(C)Cc1c(C)n(C(c2ccccc2)c2ccccc2)c2ccc(Cl)cc12 | > 100 µM | > 100 µM | > 100 µM | > 100 µM | > 100 µM | > 100 µM
COC(=O)[C@@]1(C)CCC=C2[C@@H]1CC[C@@H](C)[C@]2(C)Cc1c(C)[nH]c2c(Br)cccc12 | 27 µM | 27 µM | 25 µM | 31 µM | 38 µM | 22 µM
COC(=O)[C@@]1(C)CC[C@@H]2C3=C1CC[C@@H](C)[C@]3(C)Cc1c2[nH]c2c(Br)cccc12 | 35 µM | 26 µM | 26 µM | 31 µM | 37 µM | 18 µM
COC(=O)[C@@]1(C)CC[C@@H]2C3=C1CC[C@@H](C)[C@]3(C)Cc1c2[nH]c2c(C)cccc12 | 16 µM | 13 µM | 16 µM | 23 µM | 22 µM | 12 µM
COC(=O)[C@@]1(C)CCC=C2[C@@H]1CC[C@@H](C)[C@]2(C)Cc1c[nH]c2ccc(F)cc12 | 6.2 µM | 4.8 µM | 7.3 µM | 3.9 µM | 8 µM | 3.7 µM
